Results taken from ChEMBL document CHEMBL4118097, “Selective Inhibitors of Dual Leucine Zipper Kinase (DLK, MAP3K12) with Activity in a Model of Alzheimer's Disease” (J Med Chem, 2017).

What was measured:
[1] = molecular target: Dual specificity tyrosine-phosphorylation-regulated kinase 4 (Homo sapiens) (UniProt Q9NR20); assay: Inhibition of full length recombinant GST-tagged human DYRK4 expressed in baculovirus expression system at 1 uM by FRET assay relative to control
[2] = molecular target: Dual specificity tyrosine-phosphorylation-regulated kinase 1A (Homo sapiens) (UniProt Q13627); assay: Inhibition of full length recombinant GST-tagged human DYRK1A expressed in baculovirus expression system at 1 uM by FRET assay relative to control
[3] = molecular target: Calcium/calmodulin-dependent protein kinase type II subunit beta (Homo sapiens) (UniProt Q13554); assay: Inhibition of recombinant full length His-tagged human CaMK2beta expressed in baculovirus expression system at 1 uM by FRET assay relative to control
[4] = molecular target: Serine/threonine-protein kinase B-raf (Homo sapiens) (UniProt P15056); assay: Inhibition of B-Raf (unknown origin) at 1 uM by FRET assay relative to control
[5] = molecular target: Mitogen-activated protein kinase kinase kinase 5 (Homo sapiens) (UniProt Q99683); assay: Inhibition of recombinant full length GST-tagged human ASK1 expressed in baculovirus expression system at 1 uM by FRET assay relative to control
Summary of the method: (§1)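 Single-concentration screen at 1 μM in Life Technologies SelectScreen, across a 220-kinase panel. Z′-LYTE format measures phosphorylation of a labeled peptide by FRET. Results are reported as percent inhibition.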

[6] = molecular target: LIM domain kinase 1 (Homo sapiens) (UniProt P53667); assay: Inhibition of recombinant His-tagged human LIMK1 catalytic domain (285 to 638 residues) expressed in baculovirus expression system at 1 uM by FRET assay relative to control
Summary of the method: (§2)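 Single-point screen at 1 μM compound in a 220-kinase panel run by Life Technologies (SelectScreen). Z′-LYTE format: phosphorylation of a labeled peptide substrate read by FRET. Values are reported as percent inhibition.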

[7] = molecular target: Mast/stem cell growth factor receptor Kit (Homo sapiens) (UniProt P10721); assay: Inhibition of recombinant GST/His-tagged human KIT cytoplasmic domain (544 to 976 residues) at 1 uM by FRET assay relative to control; summary of the method: as §2
[8] = molecular target: Mitogen-activated protein kinase 10 (Homo sapiens, UniProt P53779); assay: Inhibition of recombinant full length GST-tagged human JNK3 expressed in baculovirus expression system at 1 uM by FRET assay relative to control; summary of the method: as §1
[9] = molecular target: Homeodomain-interacting protein kinase 4 (Homo sapiens) (UniProt Q8NE63); assay: Inhibition of recombinant full length GST-tagged human HIPK4 expressed in baculovirus expression system at 1 uM by FRET relative to control; summary of the method: as §1
[10] = molecular target: Tyrosine-protein kinase Fes/Fps (Homo sapiens) (UniProt P07332); assay: Inhibition of recombinant full length His-tagged human FES cytoplasmic domain expressed in baculovirus expression system at 1 uM by FRET assay relative to control
[11] = molecular target: Ephrin type-A receptor 8 (Homo sapiens) (UniProt P29322); assay: Inhibition of recombinant GST-tagged human EphA8 cytoplasmic domain expressed in baculovirus expression system at 1 uM by FRET assay relative to control; summary of the method: as §2
[12] = molecular target: Serine/threonine-protein kinase pim-1 (Homo sapiens) (UniProt P11309); assay: Inhibition of full length His-tagged human PIM1 expressed in baculovirus expression system at 1 uM by FRET assay relative to control
[13] = molecular target: Phosphatidylinositol 4,5-bisphosphate 3-kinase catalytic subunit alpha isoform (Homo sapiens) (UniProt P42336); assay: Inhibition of PI3KA (unknown origin) at 1 uM by FRET assay relative to control
[14] = molecular target: Mitogen-activated protein kinase 14 (Homo sapiens) (UniProt Q16539); assay: Inhibition of recombinant full length GST-tagged human p38alpha expressed in Escherichia coli at 1 uM by FRET assay relative to control
[15] = molecular target: Ribosomal protein S6 kinase alpha-5 (Homo sapiens) (UniProt O75582); assay: Inhibition of recombinant full length GST-tagged human MSK1 expressed in baculovirus at 1 uM by FRET assay relative to control; summary of the method: as §1
[16] = molecular target: Serine/threonine-protein kinase 25 (Homo sapiens) (UniProt O00506); assay: Inhibition of recombinant full length GST-tagged human YSK1 expressed in baculovirus expression system at 1 uM by FRET assay relative to control
[17] = molecular target: Tyrosine-protein kinase Tec (Homo sapiens) (UniProt P42680); assay: Inhibition of recombinant full length His-tagged human TEC cytoplasmic domain expressed in baculovirus expression system at 1 uM by FRET assay relative to control
[18] = molecular target: Tyrosine-protein kinase SYK (Homo sapiens) (UniProt P43405); assay: Inhibition of recombinant full length N-terminal GST-tagged human Syk cytoplasmic domain expressed in baculovirus expression system at 1 uM by FRET assay relative to control
[19] = molecular target: Serine/threonine-protein kinase SIK2 (Homo sapiens) (UniProt Q9H0K1); assay: Inhibition of SIK2 (unknown origin) at 1 uM by FRET assay relative to control
[20] = molecular target: 5'-AMP-activated protein kinase catalytic subunit alpha-1 (Homo sapiens) (UniProt Q13131); assay: Inhibition of PRKAA1 (unknown origin) at 1 uM by FRET assay relative to control
[21] = molecular target: cGMP-dependent protein kinase 1 (Homo sapiens) (UniProt Q13976); assay: Inhibition of PKG1alpha (unknown origin) at 1 uM by FRET assay relative to control
[22] = molecular target: Protein kinase C eta type (Homo sapiens) (UniProt P24723); assay: Inhibition of PKCeta (unknown origin) at 1 uM by FRET assay relative to control
[23] = molecular target: Mitogen-activated protein kinase kinase kinase 10 (Homo sapiens, UniProt Q02779); assay: Inhibition of recombinant human full length GST-tagged MLK2 expressed in baculovirus expression system by FRET assay
[24] = molecular target: Histamine H2 receptor (Homo sapiens) (UniProt P25021); assay: Binding affinity to recombinant human H2 receptor at 10 uM relative to control
Summary of the method: (§3)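 Broad radioligand-binding and enzyme screening panel covering 42 targets (biogenic amine and neuropeptide receptors, ion channels, neurotransmitter transporters, acetylcholinesterase). Single test concentration of 10 μM. Results expressed as binding relative to control, with a hit defined as >50% of control.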

[25] = molecular target: Opioid receptors; mu/kappa/delta (Homo sapiens) (UniProt P41145+P41143+P35372); assay: Binding affinity to opiod receptor (unknown origin) receptor at 10 uM relative to control; type: protein assay; summary of the method: as §3
[26] = molecular target: Peroxisome proliferator-activated receptor delta (Homo sapiens) (UniProt Q03181); assay: Binding affinity to recombinant human PPARdelta at 10 uM relative to control; summary of the method: as §3
[27] = molecular target: 5-hydroxytryptamine receptor 1B (Homo sapiens) (UniProt P28222); assay: Binding affinity to 5HT1B receptor (unknown origin) receptor at 10 uM relative to control; summary of the method: as §3
[28] = molecular target: 5-hydroxytryptamine receptor 2B (Homo sapiens) (UniProt P41595); assay: Binding affinity to 5HT2B receptor (unknown origin) receptor at 10 uM relative to control; summary of the method: as §3
[29] = molecular target: Sodium-dependent serotonin transporter (Homo sapiens) (UniProt P31645); assay: Binding affinity to 5HT transporter (unknown origin) at 10 uM relative to control; summary of the method: as §3

5-hydroxytryptamine receptor 2B (Homo sapiens), sequence (P41595 whole entry): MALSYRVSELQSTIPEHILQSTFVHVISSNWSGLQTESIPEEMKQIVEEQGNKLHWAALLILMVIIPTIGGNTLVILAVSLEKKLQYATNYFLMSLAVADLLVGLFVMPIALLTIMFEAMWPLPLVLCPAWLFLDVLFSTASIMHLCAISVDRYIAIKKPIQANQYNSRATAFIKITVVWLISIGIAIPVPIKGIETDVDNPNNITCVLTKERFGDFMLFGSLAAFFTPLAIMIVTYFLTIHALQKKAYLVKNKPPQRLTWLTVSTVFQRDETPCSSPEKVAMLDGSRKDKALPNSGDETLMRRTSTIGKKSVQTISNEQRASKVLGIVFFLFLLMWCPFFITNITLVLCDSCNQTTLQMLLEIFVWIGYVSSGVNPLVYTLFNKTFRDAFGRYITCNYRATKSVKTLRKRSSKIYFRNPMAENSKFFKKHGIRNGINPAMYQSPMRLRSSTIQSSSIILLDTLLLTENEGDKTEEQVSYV
Opioid receptors; mu/kappa/delta (Homo sapiens), sequence (P35372 whole entry, looked up): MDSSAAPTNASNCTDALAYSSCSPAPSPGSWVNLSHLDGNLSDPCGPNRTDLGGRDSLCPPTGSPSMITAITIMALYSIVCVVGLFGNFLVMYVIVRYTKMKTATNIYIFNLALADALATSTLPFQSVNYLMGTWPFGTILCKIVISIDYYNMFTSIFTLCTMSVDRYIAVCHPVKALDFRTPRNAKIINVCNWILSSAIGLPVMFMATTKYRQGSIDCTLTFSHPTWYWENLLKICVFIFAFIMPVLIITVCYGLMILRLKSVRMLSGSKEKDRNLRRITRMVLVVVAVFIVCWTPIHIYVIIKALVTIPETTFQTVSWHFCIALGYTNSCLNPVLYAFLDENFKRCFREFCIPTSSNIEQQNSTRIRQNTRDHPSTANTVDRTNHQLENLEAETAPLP
Opioid receptors; mu/kappa/delta (Homo sapiens), sequence (P41143 whole entry, looked up): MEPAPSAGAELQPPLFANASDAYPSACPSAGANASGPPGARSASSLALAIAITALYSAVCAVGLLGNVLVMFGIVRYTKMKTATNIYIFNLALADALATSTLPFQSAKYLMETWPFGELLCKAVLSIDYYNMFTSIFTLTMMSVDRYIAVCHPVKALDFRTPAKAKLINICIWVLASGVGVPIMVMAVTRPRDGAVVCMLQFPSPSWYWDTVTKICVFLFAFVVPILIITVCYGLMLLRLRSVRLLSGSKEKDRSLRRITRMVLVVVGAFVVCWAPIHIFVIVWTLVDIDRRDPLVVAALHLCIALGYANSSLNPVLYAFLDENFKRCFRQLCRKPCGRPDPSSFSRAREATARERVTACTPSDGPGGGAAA
Opioid receptors; mu/kappa/delta (Homo sapiens), sequence (P41145 whole entry, looked up): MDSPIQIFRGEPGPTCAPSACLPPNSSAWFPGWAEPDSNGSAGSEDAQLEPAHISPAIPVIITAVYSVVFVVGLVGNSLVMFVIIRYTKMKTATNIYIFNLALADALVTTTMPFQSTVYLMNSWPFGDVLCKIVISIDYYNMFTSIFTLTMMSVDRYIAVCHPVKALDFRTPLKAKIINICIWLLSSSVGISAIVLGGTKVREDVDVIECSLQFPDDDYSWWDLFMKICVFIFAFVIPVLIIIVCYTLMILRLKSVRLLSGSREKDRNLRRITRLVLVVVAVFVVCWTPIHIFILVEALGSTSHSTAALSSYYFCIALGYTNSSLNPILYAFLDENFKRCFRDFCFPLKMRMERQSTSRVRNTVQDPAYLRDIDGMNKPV
Tyrosine-protein kinase Fes/Fps (Homo sapiens), sequence (P07332 whole entry, the tested form may be a part): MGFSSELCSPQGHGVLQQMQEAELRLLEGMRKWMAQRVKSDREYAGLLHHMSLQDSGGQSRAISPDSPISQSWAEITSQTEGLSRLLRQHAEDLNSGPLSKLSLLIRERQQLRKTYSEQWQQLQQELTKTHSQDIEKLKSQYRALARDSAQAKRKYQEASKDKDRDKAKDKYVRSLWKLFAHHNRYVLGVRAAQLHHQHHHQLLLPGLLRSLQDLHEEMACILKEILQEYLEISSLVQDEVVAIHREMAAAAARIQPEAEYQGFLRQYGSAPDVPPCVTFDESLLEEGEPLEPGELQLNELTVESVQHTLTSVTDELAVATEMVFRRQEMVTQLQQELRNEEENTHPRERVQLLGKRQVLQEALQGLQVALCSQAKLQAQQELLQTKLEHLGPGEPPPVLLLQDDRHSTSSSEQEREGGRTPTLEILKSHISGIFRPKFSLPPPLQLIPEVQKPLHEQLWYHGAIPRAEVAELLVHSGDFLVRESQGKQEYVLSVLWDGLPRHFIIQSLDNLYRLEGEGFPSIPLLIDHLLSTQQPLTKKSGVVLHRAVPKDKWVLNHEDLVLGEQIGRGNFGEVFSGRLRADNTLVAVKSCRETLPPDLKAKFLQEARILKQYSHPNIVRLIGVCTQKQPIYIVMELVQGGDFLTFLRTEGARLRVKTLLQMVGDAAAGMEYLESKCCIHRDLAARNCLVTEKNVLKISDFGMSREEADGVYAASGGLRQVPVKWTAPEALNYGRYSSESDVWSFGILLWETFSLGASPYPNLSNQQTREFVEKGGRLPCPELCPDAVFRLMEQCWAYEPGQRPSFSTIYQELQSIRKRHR
Mitogen-activated protein kinase 10, sequence (P53779 whole entry): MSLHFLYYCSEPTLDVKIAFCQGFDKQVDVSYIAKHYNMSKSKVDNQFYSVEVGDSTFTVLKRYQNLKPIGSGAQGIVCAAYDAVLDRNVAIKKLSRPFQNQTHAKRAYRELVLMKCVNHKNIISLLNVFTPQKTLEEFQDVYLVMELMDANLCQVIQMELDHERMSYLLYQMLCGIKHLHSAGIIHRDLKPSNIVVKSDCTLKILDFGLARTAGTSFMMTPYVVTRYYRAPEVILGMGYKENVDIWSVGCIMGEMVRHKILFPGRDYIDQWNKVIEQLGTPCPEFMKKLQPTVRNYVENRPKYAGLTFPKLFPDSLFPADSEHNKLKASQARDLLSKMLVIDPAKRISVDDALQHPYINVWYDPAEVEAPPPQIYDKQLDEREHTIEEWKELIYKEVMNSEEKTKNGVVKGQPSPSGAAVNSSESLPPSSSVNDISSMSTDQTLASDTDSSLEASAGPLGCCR
Mitogen-activated protein kinase kinase kinase 10, sequence (Q02779 whole entry): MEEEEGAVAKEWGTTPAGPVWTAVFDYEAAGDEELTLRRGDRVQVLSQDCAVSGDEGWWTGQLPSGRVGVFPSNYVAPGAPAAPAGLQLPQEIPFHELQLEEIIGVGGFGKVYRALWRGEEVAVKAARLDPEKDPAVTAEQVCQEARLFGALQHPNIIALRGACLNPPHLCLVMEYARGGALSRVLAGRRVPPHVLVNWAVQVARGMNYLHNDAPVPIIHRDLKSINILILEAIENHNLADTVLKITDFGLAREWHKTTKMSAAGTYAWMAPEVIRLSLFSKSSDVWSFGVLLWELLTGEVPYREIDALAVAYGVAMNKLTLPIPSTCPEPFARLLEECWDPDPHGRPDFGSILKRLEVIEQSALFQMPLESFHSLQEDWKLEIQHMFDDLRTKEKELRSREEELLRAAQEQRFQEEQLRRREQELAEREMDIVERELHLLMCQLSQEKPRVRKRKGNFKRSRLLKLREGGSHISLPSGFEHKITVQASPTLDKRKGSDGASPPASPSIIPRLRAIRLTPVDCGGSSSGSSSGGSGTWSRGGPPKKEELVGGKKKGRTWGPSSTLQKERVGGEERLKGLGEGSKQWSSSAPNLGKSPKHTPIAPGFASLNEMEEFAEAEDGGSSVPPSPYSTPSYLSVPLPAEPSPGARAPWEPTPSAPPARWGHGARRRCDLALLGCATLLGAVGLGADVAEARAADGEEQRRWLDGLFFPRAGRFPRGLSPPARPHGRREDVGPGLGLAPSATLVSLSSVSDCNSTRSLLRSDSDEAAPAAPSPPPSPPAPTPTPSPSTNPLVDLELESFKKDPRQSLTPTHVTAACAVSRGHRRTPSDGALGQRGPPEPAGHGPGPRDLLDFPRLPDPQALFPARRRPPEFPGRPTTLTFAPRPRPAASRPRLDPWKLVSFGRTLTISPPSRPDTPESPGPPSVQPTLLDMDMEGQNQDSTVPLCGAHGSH
LIM domain kinase 1 (Homo sapiens), sequence (P53667 whole entry, looked up, the tested form may be a part): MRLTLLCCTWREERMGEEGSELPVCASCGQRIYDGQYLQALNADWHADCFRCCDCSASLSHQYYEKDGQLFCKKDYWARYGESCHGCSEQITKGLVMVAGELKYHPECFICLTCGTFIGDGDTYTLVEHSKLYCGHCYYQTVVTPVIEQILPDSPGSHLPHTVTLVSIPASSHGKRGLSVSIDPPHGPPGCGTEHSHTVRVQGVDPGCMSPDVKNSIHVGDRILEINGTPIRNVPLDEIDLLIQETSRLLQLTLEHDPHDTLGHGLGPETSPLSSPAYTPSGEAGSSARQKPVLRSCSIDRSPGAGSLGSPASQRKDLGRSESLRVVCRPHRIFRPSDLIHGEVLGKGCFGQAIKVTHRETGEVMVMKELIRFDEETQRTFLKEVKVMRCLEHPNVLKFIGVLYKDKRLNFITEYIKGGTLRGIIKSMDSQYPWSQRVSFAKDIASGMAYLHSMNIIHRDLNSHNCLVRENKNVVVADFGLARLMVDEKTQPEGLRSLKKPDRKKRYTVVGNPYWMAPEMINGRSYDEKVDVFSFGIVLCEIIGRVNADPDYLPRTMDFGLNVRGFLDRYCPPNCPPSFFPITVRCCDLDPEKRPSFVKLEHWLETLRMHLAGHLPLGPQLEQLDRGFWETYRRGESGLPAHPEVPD
5-hydroxytryptamine receptor 1B (Homo sapiens), sequence (P28222 whole entry): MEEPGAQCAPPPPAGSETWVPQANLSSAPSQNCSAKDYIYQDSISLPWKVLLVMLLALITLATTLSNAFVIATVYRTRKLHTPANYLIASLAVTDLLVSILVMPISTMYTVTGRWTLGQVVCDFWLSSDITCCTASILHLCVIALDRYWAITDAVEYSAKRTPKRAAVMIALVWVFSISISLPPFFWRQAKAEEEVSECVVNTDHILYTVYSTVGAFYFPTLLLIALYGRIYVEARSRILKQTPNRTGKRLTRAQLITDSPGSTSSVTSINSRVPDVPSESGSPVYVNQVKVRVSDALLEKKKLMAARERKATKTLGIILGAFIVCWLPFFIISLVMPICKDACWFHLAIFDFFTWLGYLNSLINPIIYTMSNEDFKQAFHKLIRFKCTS

SMILES	inhibition [1]	inhibition [2]	inhibition [3]	inhibition [4]	inhibition [5]	inhibition [6]	inhibition [7]	inhibition [8]	inhibition [9]	inhibition [10]	inhibition [11]	inhibition [12]	inhibition [13]	inhibition [14]	inhibition [15]	inhibition [16]	inhibition [17]	inhibition [18]	inhibition [19]	inhibition [20]	other results
Nc1ncc(-c2cc([C@H]3[C@@H]4CN(C5COC5)C[C@@H]43)n(CC3CC3)n2)cc1C(F)(F)F	-1.6%	3.9%	1.6%	1.8%	3.1%	0.3%	6.5%	4.2%	6.8%	21.1%	18.6%	-4%	-9.8%	5.8%	1.9%	-3.8%	4.8%	30.6%	18.4%	3.3%	inhibition [21]: -1.1%; inhibition [22]: -3.9%; IC50 [23]: 5.15 µM; Activity [24]: > 50%; Activity [25]: > 50%; Activity [26]: > 50%; Activity [27]: > 50%; Activity [28]: > 50%; Activity [29]: > 50%
CC(C)n1nc(-c2cnc(N)c(OC(F)(F)F)c2)cc1[C@H]1[C@@H]2CN(C3COC3)C[C@@H]21	-1.4%	7%	10.6%	3.7%	-5.3%	7.7%	23.9%	8.6%	40.7%	17.1%	8.7%	-4.6%	-2.7%	1.1%	7.2%	8%	-1.5%	26.8%	10.8%	5%	inhibition [21]: 0.1%; inhibition [22]: 1.7%; IC50 [23]: 7.88 µM; Activity [24]: > 50%; Activity [25]: > 50%; Activity [26]: > 50%; Activity [27]: > 50%; Activity [28]: > 50%; Activity [29]: > 50%
